According to article PMC8992017 (Journal of medicinal chemistry, 2019):
Each block holds one compound with its values, some of them ahead of it.

Legend:
[1] = tested on: NF-κB; details: compound alone, without LPS; cited from earlier work
[2] = tested on: NF-κB; experiment: NF-κB activation in THP1-Blue NF-κB reporter cells; assay type: cell-based; details: for NF-κB activity (in words): compound 5 μM + LPS, compared with compound 1
Method in brief: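 THP1-Blue NF-κB cells at 10^5/well in RPMI with 10% FBS, pen/strep and Normocin. Test compound (1 mM DMSO stock) was diluted into LPS medium, giving final 5 μM compound ([…]), with LPS co-added. After 20 h, supernatant SEAP was measured colorimetrically with QuantiBlue at 630 nm. Two-point normalized: reference sulfonamide + LPS = 200%, LPS alone = 100%; mean ± SEM.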

[3] = tested on: C57BL/6 (wild-type, WT) mice; assay type: in vivo; details: for systemic toxicity, as indicated by behavior change or weight loss (in words): mice co-immunized with MPLA, ovalbumin and compound; for OVA-specific IgG antibody titers versus MPLA alone (in words): mice, n=8 per group, intramuscular, ovalbumin 20 μg/animal + MPLA + compound, days 0 and 21
Method in brief: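 Female/male not stated; C57BL/6 wild-type mice aged 7–9 weeks, 8 per group. Test compound mixed with ovalbumin (20 μg/animal) and MPLA and injected into the gastrocnemius muscle on days 0 and 21. Mice then bled, and serum OVA-specific IgG titres measured by ELISA. Data given as mean ± SEM.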

[4] = tested on: ISRE; details: compound alone, without IFN-α; cited from earlier work
[5] = tested on: ISRE; experiment: ISRE activity in ISRE-bla THP-1 reporter cells; assay type: cell-based; details: for ISRE activity (in words): compound 5 μM + IFN-α, compared with compound 1
Method in brief: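 ISRE-bla THP-1 cells at 5×10^4/well in RPMI with 10% dialyzed FBS, 0.1 mM non-essential amino acids, 1 mM pyruvate and pen/strep. Test compound (1 mM DMSO stock) was diluted in IFN-α medium, giving final 5 μM compound ([…]) and final 100 U/mL IFN-α. Incubation 16 h, then CCF4-AM FRET substrate 3 h at RT in the dark. Excitation 405 nm; background-subtracted 465/535 nm emission ratio. Two-point normalized: reference sulfonamide + IFN-α = 200%, IFN-α alone = 100%; mean ± SEM.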

[6] = Stability of compound in DMSO stock and in assay media; assay type: physicochemical

Structure (SMILES): CCOc1ccc(S(=O)(=O)Nc2cc(OC)c(Cl)cc2OC)cc1 [Compound 1, N-(4-chloro-2,5-dimethoxyphenyl)-4-ethoxybenzenesulfonamide]
- NF-κB activity when tested alone (in words) [1]: did not possess any NF-κB or ISRE activity
- mean SEAP response in NF-κB assay ([2]; compound 1 + LPS, raw value used for normalization, mean ± SEM): 3.44 ± 0.08 µg/mL
- systemic toxicity, as indicated by behavior change or weight loss (in words) [3]: without demonstrable systemic toxicity
- OVA-specific IgG antibody titers versus MPLA alone (in words) [3]: statistically significant increases
- ISRE activity when tested alone (in words) [4]: did not possess any NF-κB or ISRE activity
- mean emission ratio in ISRE assay ([5]; compound 1 + IFN-α, raw value used for normalization, mean ± SEM): 1.88 ± 0.04 µg/mL

Structure (SMILES): CCOc1ccc(S(=O)(=O)N(C)c2cc(OC)c(Cl)cc2OC)cc1 [Compound 33, N-(4-chloro-2,5-dimethoxyphenyl)-4-ethoxy-N-methylbenzenesulfonamide]
- systemic toxicity, as indicated by behavior change or weight loss (in words) [3]: without demonstrable systemic toxicity
- OVA-specific IgG antibody titers versus MPLA alone (in words) [3]: statistically significant increases

- stability of stock in DMSO (in words) [6]: stable
Structure (SMILES): CCOc1ccc(S(=O)(=O)N(C(C)=O)c2cc(OC)c(Cl)cc2OC)cc1 [Compound 48, N-(4-chloro-2,5-dimethoxyphenyl)-N-((4-ethoxyphenyl)sulfonyl)acetamide]
- ISRE activity (in words) [5]: active

Structure (SMILES): CCOc1ccc(S(=O)(=O)N(CCCNC(=O)CCCCCNC(=O)c2ccc3c(c2)C(=O)OC32c3ccc(O)cc3Oc3cc(O)ccc32)c2cc(OC)c(Cl)cc2OC)cc1 [Compound 56, N-(6-((3-((N-(4-chloro-2,5-dimethoxyphenyl)-4-ethoxyphenyl)sulfonamido)propyl)amino)-6-oxohexyl)-3’,6’-dihydroxy-3-oxo-3H-spiro[isobenzofuran-1,9’-xanthene]-5-carboxamide]
- NF-κB activity (in words) [2]: completely inactive
- ISRE activity (in words) [5]: completely inactive

Structure (SMILES): CCOc1ccc(S(=O)(=O)N(CCCNC(=O)CCCC[C@H]2SC[C@H]3NC(=O)N[C@H]32)c2cc(OC)c(Cl)cc2OC)cc1 [Compound 58, N-(3-((N-(4-chloro-2,5-dimethoxyphenyl)-4-ethoxyphenyl)sulfonamido)propyl)-5-((3aR,4R,6aS)-2-oxohexahydro-1H-thieno[3,4-d]imidazol-4-yl)pentanamide]
- NF-κB activity (in words) [2]: equipotent to compound 1
- ISRE activity (in words) [5]: equipotent to compound 1

Structure (SMILES): CCOc1ccc(S(=O)(=O)Nc2cc(OC)c(N=[N+]=[N-])cc2OC)cc1 [Compound 59, N-(4-azido-2,5-dimethoxyphenyl)-4-ethoxybenzenesulfonamide]
- NF-κB activity (in words) [2]: potent
- ISRE activity (in words) [5]: potent

Structure (SMILES): COc1ccc(S(=O)(=O)Nc2cc(OC)c(Cl)cc2OC)cc1N [Compound 60, 3-Amino-N-(4-chloro-2,5-dimethoxyphenyl)-4-methoxybenzenesulfonamide]
- NF-κB activity (in words) [2]: resurgence of activity
- ISRE activity (in words) [5]: resurgence of activity

Structure (SMILES): C#CCN(c1cc(OC)c(N=[N+]=[N-])cc1OC)S(=O)(=O)c1ccc(OCC)cc1 [Compound 62, N-(4-azido-2,5-dimethoxyphenyl)-4-ethoxy-N-(prop-2-yn-1-yl)benzenesulfonamide]
- NF-κB activity (in words) [2]: very potent
- ISRE activity (in words) [5]: very potent

Structure (SMILES): CCOc1ccc(S(=O)(=O)N(CCCNC(=O)CCCC[C@H]2SC[C@H]3NC(=O)N[C@H]32)c2cc(OC)c(N=[N+]=[N-])cc2OC)cc1 [Compound 64, N-(3-((N-(4-azido-2,5-dimethoxyphenyl)-4-ethoxyphenyl)sulfonamido)propyl)-5((3aR,4R,6aS)-2-oxohexahydro-1H-thieno[3,4-d]imidazol-4-yl)pentanamide]
- NF-κB activity (in words) [2]: relatively weak activity
- ISRE activity (in words) [5]: relatively weak activity
